Screening data from PubChem BioAssay.
Rows were chosen to be rich in hits. Some 3.4% of all compounds tested hit in one or more screens of this group.
TAAR1 antagonist: human TAAR1 antagonists, primary screen, Fluo-8 calcium fluorescence, CHO RD-HGA16 cells. Trace amine-associated receptor 1 (Homo sapiens), Q96RJ0. antagonist. inhibition, % at 3 µM. 360,000 tested, 1.5% active. AID 624466, 2012;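 active = inhibition above a per-plate cutoff, the mean inhibition of test compounds on that plate plus 3 SD, cut at about 49% in these data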;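 note: 0% = DMSO plus EC80 beta-PEA response and 100% = DMSO alone without agonist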
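test system = CHO RD-HGA16 cells bearing hTAAR1 | replication = singlicate | controls = DMSO-only wells and EC80 β-PEA-stimulated wells | reagent = EC80 β-phenethylamine stimulus | read-out basis = percent inhibition of PEA-evoked calcium signal, max/basal emission ratio | schedule = seeding 17-24 h prior, 75-min 37 °C, 30-min RT dye loading | signal = kinetic Fluo-8 calcium fluorescence measurement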
TAAR1 agonist: human TAAR1 agonists, primary screen, Fluo-8 calcium fluorescence, CHO RD-HGA16 cells; Trace amine-associated receptor 1 (Homo sapiens), Q96RJ0; vehicle wells 0%, saturating PEA agonist 100%; activation, % at 3 µM; 360,000 tested, 0.99% active;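 active = activation above the mean activation of all test compounds in the run plus 3 SD, cut at about 38% in these data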
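Assay system – CHO-derived RD-HGA16 cells with stable Gα16 and human TAAR1 · Compound dosing – one-point dosing at 3 µM (nominal) · Incubation – 17-24 h seeding, 75 min 37 °C dye, 30 min RT · Measured by – kinetic Fluo-8 calcium fluorescence · Control set – DMSO vehicle as 0%, PEA at EC100 as 100% · Repeats – single well for each compound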
M1 antag: human M1 muscarinic receptor antagonists, primary screen, CHO-K1 cells, Fluo-8 calcium fluorescence, 1536-well | Muscarinic acetylcholine receptor M1 (Homo sapiens), P11229 | CHO-K1 hM1, ACh EC80 antagonist | inhibition, % at 3 µM | 360,000 tested, 1.3% active;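 active = percent inhibition above its own plate's cutoff, namely the mean of that plate's compound wells plus 3 SD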;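 note: peak over basal fluorescence ratio during 140 s after agonist addition; 0% = ACh EC80 plus DMSO and 100% = DMSO alone without agonist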
Target sequence (P11229 whole entry, looked up): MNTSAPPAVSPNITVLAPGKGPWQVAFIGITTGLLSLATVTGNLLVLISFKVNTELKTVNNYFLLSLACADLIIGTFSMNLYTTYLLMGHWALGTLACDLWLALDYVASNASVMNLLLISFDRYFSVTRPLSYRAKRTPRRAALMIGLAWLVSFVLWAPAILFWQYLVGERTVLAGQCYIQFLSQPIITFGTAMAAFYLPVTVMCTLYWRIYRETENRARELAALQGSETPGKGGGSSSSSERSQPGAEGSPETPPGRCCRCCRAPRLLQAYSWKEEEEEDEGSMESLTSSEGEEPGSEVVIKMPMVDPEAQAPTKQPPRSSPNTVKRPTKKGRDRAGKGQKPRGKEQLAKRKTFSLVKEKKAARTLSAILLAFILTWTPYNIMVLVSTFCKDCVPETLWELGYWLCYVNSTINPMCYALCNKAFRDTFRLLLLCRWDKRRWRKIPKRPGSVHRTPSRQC
M1 PAM: human M1 muscarinic receptor positive allosteric modulators, primary screen, CHO-K1 cells, Fluo-8 calcium fluorescence, 1536-well; Muscarinic acetylcholine receptor M1 (Homo sapiens), P11229; CHO-K1 hM1, ACh EC20; 0% = ACh EC20, 100% = maximal ACh; activation, % at 3 µM; 360,000 tested, 0.088% active; in the data active = activation above about 19%, passing the limit was not always enough
M1 ag: human M1 muscarinic receptor agonists, primary screen, Fluo-8 calcium fluorescence, CHO-K1 cells, HTS | activation, % at 3 µM | Muscarinic acetylcholine receptor M1 (Homo sapiens), P11229 | CHO-K1 hM1, agonist mode; 0% DMSO, 100% acetylcholine EC100 | 360,000 tested, 0.33% active;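 active = activation above the run's mean compound activation plus 3 SD, cut at about 16% in these data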;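 note: peak over basal fluorescence ratio within a 140 s kinetic read after compound addition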
TAAR1 ag confirm: human TAAR1 agonists, retest of hits, confirmation, Fluo-8 calcium fluorescence, CHO RD-HGA16 cells | shares compounds with TAAR1 agonist | scaled: DMSO 0%, maximal phenethylamine 100% | activation, % at 3 µM | 2,400 tested, 82% active;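 active = activation above a cutoff set at the run's mean compound activation plus 3 SD, cut at about 39% in these data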
Ga16 nonsel ag: nonselective calcium mobilization agonists, CHO-Ga16 cells, counter-screen for hTAAR1 agonist project, cell-based, fluorescence, CHO-Ga16 parental line; shares compounds with TAAR1 agonist; 2,400 tested, 50% active; activation, % at 3 µM; Fluo-8 calcium fluorescence; normalized to maximal ATP response, DMSO zero;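 active = activation above the run cutoff, the mean activation over all tested wells plus 3 SD, cut at about 12% in these data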;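 note: 0% = DMSO wells and 100% = maximal ATP response on the peak over basal ratio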
TAAR1 desens: TAAR1 desensitization by agonist hits, confirmation, counter-screen for TAAR1 agonist project, cell-based, fluorescence, tachyphylaxis. shares compounds with TAAR1 agonist. CHO RD-HGA16 hTAAR1, Fluo-8 calcium, beta-PEA response inhibition. inhibition, % at 3 µM. 2,400 tested, 46% active. AID 651951, 2012;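 active = inhibition above the run cutoff, the mean inhibition of all test compounds plus 3 SD, cut at about 49% in these data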;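 note: beta-PEA stimulus applied at its EC80; loss of beta-PEA calcium signal after compound pretreatment read as receptor desensitization; 0% = DMSO with beta-PEA at EC80 and 100% = DMSO alone without agonist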
Ga16 antag count: inhibition of ATP-evoked calcium response in CHO-Ga16 cells, counter-screen for TAAR1 agonist project, cell-based, fluorescence. shares compounds with TAAR1 agonist. CHO-Ga16 ATP-induced calcium, Fluo-8 fluorescence. inhibition, % at 3 µM. 2,400 tested, 39% active. AID 651952, 2012;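 active = inhibition above the plate's mean compound inhibition plus 3 SD, computed per plate, cut at about 22% in these data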;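 note: 0% = EC80 ATP with DMSO and 100% = DMSO wells without ATP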
Starred values were filed as active, the others as inactive; x = no result given; ! = a repeat was not active.

SMILES	TAAR1 antagonist	TAAR1 agonist	M1 antag	M1 PAM	M1 ag	TAAR1 ag confirm	Ga16 nonsel ag	TAAR1 desens	Ga16 antag count
C[C@@H](O)CNC(=O)c1[nH]cnc1C(=O)N[C@H](C)c1ccccc1	2	0	0	-6	-1	x	x	x	x
Cc1ccc2nc(CN(C)C(=O)[C@@H](Cc3ccccc3)NC(=O)[C@H]3O[C@@H](n4cnc(C(N)=O)n4)[C@H](O)[C@@H]3O)[nH]c2c1	-21	0	x	x	x	x	x	x	x
O=C(Cc1ccccc1)NC(=S)Nc1cc(C(F)(F)F)ccc1Cl	49*	53*	7	-7	-2	49*	20*	39	19
Cc1cc(C)nc(Nc2nc(C(N)Cc3ccc(Cl)cc3)cs2)n1 (stereo unspecified)	50*	63*	8	1	16	45*	27*	31	33*
Cc1ccc(NS(=O)(=O)c2ccc(C(=O)N3CCCC(C(F)(F)F)C3)cc2)cc1 (stereo unspecified)	89*	142*	17	-6	45*	125*	90*	88*	48*
O=CN1CCCN(C(=O)CC2C(=O)NCCN2Cc2cccc(Oc3ccccc3)c2)CC1 (stereo unspecified)	2	-1	7	-1	-4	x	x	x	x
COc1cccc(C(=O)C2CCCN(Cc3cccc(OCCO)c3)C2)c1 (stereo unspecified)	6	4	2	-4	-11	x	x	x	x
O=C(NCCc1ccccc1)C(=O)NCC1CCCN1S(=O)(=O)c1cccs1 (stereo unspecified)	69*	89*	6	-3	-3	98*	9	95*	27*
COc1ccccc1Cn1c(C)c(C(=O)NCc2ccc(C#N)cc2)sc1=O	94*	134*	32*	-33	16*	106*	69*	78*	45*
Cn1c(=O)c2[nH]c(Nc3ccccc3)nc2n(C)c1=O	33	74*	11	-6	0	71*	4	61*	8
O=C(c1ccccc1)c1ccc(OCC(O)CNCc2cccc(Cl)c2)cc1 (stereo unspecified)	7	58*	-11	8	-4	95*	43*	60*	40*
Cc1cc(C)nc(OC(C(=O)O)C(OCCC(C)C)(c2ccccc2)c2ccccc2)n1 (stereo unspecified)	18	89*	-12	2	-6	127*	92*	30	13
CCCCn1c(Nc2ccccc2)nc2ccccc21	6	45*	-15	6	-6	3	0	5	7
C[C@H](CO)N1C[C@H](C)[C@@H](CN(C)C(=O)Cc2ccccc2)OCc2cn(nn2)CCCC1=O	6	4	x	x	x	x	x	x	x
CC(=O)Nc1ccc(-c2ccnc3c2CC(C(=O)Nc2cccc(N(C)C)c2)O3)cc1 (stereo unspecified)	2	5	-17	6	-4	x	x	x	x
OC[C@@H]1CN(Cc2ccccc2)C[C@H](n2cnc3c(NCc4ccncc4)ncnc32)O1	-6	1	-10	10	6	x	x	x	x
COc1ccc(-c2cc(-c3cccnc3)c(C#N)c(N)n2)cc1	37	46*	-7	4	-2	29	10	38	22*
CCOC(=O)C1=C(Nc2ccc(Br)cc2)C(=O)N(CC)C1	-34	1	x	x	x	x	x	x	x
CC(=O)Nc1cccc(C(=O)N/N=C/c2ccccc2F)c1	10	5	5	1	-2	x	x	x	x
CC(=O)N(O)c1ccc(C=Cc2ccccc2)cc1	-20	4	0	7	-1	x	x	x	x
Cn1cc(CN2CCC(C(=O)NC(c3ccc(F)cc3)c3ccc4ccccc4n3)CC2)c2ccccc21 (stereo unspecified)	52*	53*	16	-10	-4	-4	32*	104*	52*
CCCCCCSc1ccc(-c2nc3ccc(C)cn3c2NCCCC)cc1OC	-16	-1	x	x	x	x	x	x	x
Cc1nc(N)c(C#N)c(-c2ccccc2Cl)c1C	-8	73*	-6	10	4	66*	44*	6	9
Fc1ccccc1-c1nc(-c2ccc(-c3nn[nH]n3)cc2)no1	38	51*	-7	18	3	27	16*	42	19
Cc1ccccc1NC(=O)C(=O)NCC1CCCN1S(=O)(=O)c1cccs1 (stereo unspecified)	-8	1	4	0	-4	x	x	x	x
SMILES	TAAR1 antagonist	TAAR1 agonist	M1 antag	M1 PAM	M1 ag	TAAR1 ag confirm	Ga16 nonsel ag	TAAR1 desens	Ga16 antag count
Cc1cc(Br)cn2c(Cc3ccccc3C(F)(F)F)c(-c3ccco3)nc12	-14	1	x	x	x	x	x	x	x
O=C1C=C(O)CC2(CCCCC2)C1	x	x	1	3	-2	x	x	x	x
O=C(O)c1ccc(N/N=C/C=C/c2ccccc2[N+](=O)[O-])cc1	48	66*	1	8	2	51*	21*	53*	36*
COc1ccc(C(=O)NNC(=S)NC(=O)c2ccc(Cl)cc2)cc1	106*	176*	x	x	x	141*	117*	102*	86*
OC(CN1CCN(Cc2ccccc2)CC1)c1ccc(F)cc1 (stereo unspecified)	10	1	-3	2	-8	x	x	x	x
O=C(OCC(O)C1OC(c2ccccc2)OC(COC(=O)c2ccccc2)C1O)c1ccccc1 (stereo unspecified)	46	4	9	-2	-2	x	x	x	x
OCCSc1nc(N2CCOCC2)nc(N2CCOCC2)n1	-14	2	5	3	-2	x	x	x	x
C/C(=N\NC(=O)c1nnn(-c2nonc2N)c1-c1ccc2c(c1)OCO2)c1ccc(C)cc1	80*	125*	17	-1	0	127*	94*	83*	64*
O=C(NCCCn1ccnc1)c1ccc(-c2cccc(Cl)c2Cl)o1	12	63*	-4	3	-5	50*	33*	17	7
Cc1ccc(Oc2ccc(Oc3ccc(C)cc3)nn2)cc1	68*	66*	-5	6	-3	5	17*	12	17
O=C(NCCc1ccccc1)c1ccc(CS(=O)(=O)Cc2ccccc2F)o1	32	55*	0	-3	-3	83*	6	66*	9
COC(=O)[C@]12C[C@H](CC(=O)N3CCSCC3)C(=O)N(Cc3ccccc3)C1=C[C@H](C1CCCC1)O[C@@H]2C	-37	-2	x	x	x	x	x	x	x
